“Also recorded” adds a separate entry of the source. Structures can show the parent of a compound that is named as a salt. Where two headings read alike, the source gives them in different places.
Key:
Sm.5HTRL [1] = molecular target: T1, Sm.5HTRL (Schistosoma mansoni, UniProt A0A173FEI8); assay: Sm.5HTRL cAMP luminescence; type: cell-based; conditions: for Emax: read-out: Sm.5HTRL Emax (normalized to 5-HT)
T1 sequence (A0A173FEI8 1-547): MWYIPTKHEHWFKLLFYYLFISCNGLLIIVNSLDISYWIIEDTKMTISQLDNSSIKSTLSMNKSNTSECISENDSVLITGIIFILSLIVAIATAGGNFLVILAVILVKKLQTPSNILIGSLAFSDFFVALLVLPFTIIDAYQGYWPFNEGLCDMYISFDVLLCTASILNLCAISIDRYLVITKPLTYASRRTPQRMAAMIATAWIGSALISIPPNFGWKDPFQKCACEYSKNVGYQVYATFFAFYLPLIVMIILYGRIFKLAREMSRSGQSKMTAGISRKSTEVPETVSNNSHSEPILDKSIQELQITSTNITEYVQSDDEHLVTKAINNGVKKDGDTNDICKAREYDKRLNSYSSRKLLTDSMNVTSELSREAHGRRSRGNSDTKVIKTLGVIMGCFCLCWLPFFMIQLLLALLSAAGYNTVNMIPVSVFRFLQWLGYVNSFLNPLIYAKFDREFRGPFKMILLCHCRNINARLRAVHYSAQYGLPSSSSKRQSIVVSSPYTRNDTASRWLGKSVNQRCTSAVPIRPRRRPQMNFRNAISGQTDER
Summary of the method: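 HEK-293 cells stably carrying the GloSensor-22F cAMP reporter and codon-optimised Sm.5HTRL (pcDNA3.1), selected with hygromycin (200 μg/mL) and G418 (400 μg/mL), plated 2.5x10^4 cells/well the day before. Assay buffer was HBSS/HEPES (20 mM, pH 7.4), 0.1% BSA, D-luciferin 1 mg/mL. Cells were equilibrated 1 h at room temperature, then IBMX 200 μM for 30 min. Luminescence was read 45 min after test compound; Emax was taken relative to 5-HT.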

adult S. mansoni [2] = assay: Adult schistosome mobility assay, agonist; design: species or system Schistosoma mansoni; conditions: adult male worms ex vivo; for increase in worm movement: 5 min incubation
Summary of the method: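 Adult worms came from female Swiss Webster mice 49 days after infection with NMRI-strain cercariae. They were washed in RPMI 1640 with HEPES 25 mM, 5% heat-inactivated FBS and pen-strep, then cultured overnight at 37 °C/5% CO2. Males (4–5/well, 3 mL) were exposed to test compound for 5 min. Movement was filmed for 1 min at 4 frames/s and quantified by image analysis; mean ± standard error, ≥3 independent experiments.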

human 5-HT7 receptor = conditions: cited from earlier work
[3] = test system: mammalian 5-HT7 receptors; conditions: cited from earlier work
Sm.5HTRL [4] = molecular target: T1, Sm.5HTRL; assay: Sm.5HTRL cAMP luminescence; type: cell-based; conditions: for antagonist activity at Sm.5HTRL (in words): inhibition of 5-HT response, test compound up to 50 μM
Summary of the method: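 Sm.5HTRL/GloSensor-22F stable HEK-293 cells, 2.5x10^4/well, in HBSS/HEPES (20 mM, pH 7.4), 0.1% BSA, 1 mg/mL D-luciferin. After 1 h at room temperature, IBMX 200 μM was added for 30 min. Test compound was added and read 45 min, then 500 nM serotonin was added and luminescence read another 45 min. IC50 came from concentration-inhibition curves; Ki was estimated by Cheng-Prusoff.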

Sm.5HTRL [5] = molecular target: T1, Sm.5HTRL; conditions: ref Chan et al., cited from earlier work
adult S. mansoni [6] = conditions: previous work; ref Chan et al., 2016c; cited from earlier work
adult S. mansoni [7] = assay: Adult schistosome mobility assay, antagonist; design: species or system Schistosoma mansoni; conditions: for inhibition of 5-HT evoked movement (in words): concentrations as high as 50 μM, serotonin 200 μM; for concentration inhibiting 5-HT evoked movement: 1 h incubation, then serotonin 200 μM
Summary of the method: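 Adult worms were recovered 49 days after cercarial infection of female Swiss Webster mice (NMRI strain parasite). They were kept overnight at 37 °C/5% CO2 in RPMI 1640 with HEPES 25 mM, 5% heat-inactivated FBS and pen-strep. Males (4–5/well) were incubated 1 h in test compound, then serotonin 200 μM was added. One-minute videos at 4 frames/s were analysed for movement; mean ± standard error, ≥3 independent experiments.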

[8] = test system: HEK-293 cells expressing the GloSensor-22F reporter alone; assay: Counter-screen on parental GloSensor-22F cell line lacking Sm.5HTRL; type: cell-based; conditions: agonists at 10 μM
Summary of the method: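 Counter-screen used HEK-293 cells stably expressing the GloSensor-22F cAMP reporter without Sm.5HTRL, plated 2.5x10^4 cells/well the day before. Assay buffer was HBSS/HEPES (20 mM, pH 7.4), 0.1% BSA, 1 mg/mL D-luciferin. Cells were equilibrated 1 h at room temperature, then IBMX 200 μM added for 30 min. Test compound was added and luminescence read for 45 min.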

Sm.5HTRL [9] = molecular target: T1, Sm.5HTRL; conditions: ref Chan et al., 2018; cited from earlier work
[10] = ref Bard et al., 1993, Shen et al.
[11] = pKi, estimated using the Cheng-Prusoff equation, inhibition of 500 nM 5-HT

NCCc1c[nH]c2ccc(Br)cc12 [5-Bromotryptamine]
agonist activity at Sm.5HTRL (in words) (Sm.5HTRL [1]): partial agonist activity

NCCc1c[nH]c2ccc(C(N)=O)cc12 [5-Carboxamidotryptamine]
effect on worm movement (in words) (adult S. mansoni [2]): did not stimulate movement | agonist activity at Sm.5HTRL (in words) (Sm.5HTRL [1]; listed as 5-CT): inactive | activity at human 5-HT7 receptor (in words) (human 5-HT7 receptor; ref Plassat et al., 1993): full agonists | activity at mammalian 5-HT7 receptors (in words) [3, 10]: potent full agonists

C=CCN(CC=C)CCc1c[nH]c2ccc(OC)cc12 [5-MeO-DALT, N,N-diallyl-5-methoxytryptamine]
agonist activity at Sm.5HTRL (in words) (Sm.5HTRL [1]): inactive

COc1ccc2[nH]cc(CCN(C)C)c2c1 [5-MeO-DMT, 5-methoxy-N,N-dimethyltryptamine]
agonist activity at Sm.5HTRL (in words) (Sm.5HTRL [1]): inactive

COc1ccc2[nH]cc(CCN)c2c1 [5-methoxytryptamine]
effect on worm movement (in words) (adult S. mansoni [2]): stimulated movement | effect on worm movement (in words) (adult S. mansoni [2]; listed as 5-MeOT): potently stimulated movement | agonist activity at Sm.5HTRL (in words) (Sm.5HTRL [1]; listed as 5-MeOT): inactive; also recorded: did not potently activate | activity at human 5-HT7 receptor (in words) (human 5-HT7 receptor; ref Plassat et al., 1993): full agonists | activity at mammalian 5-HT7 receptors (in words) [3, 10]: potent full agonists

Cc1ccc2[nH]cc(CCN)c2c1 [5-methyltryptamine]
effect on worm movement (in words) (adult S. mansoni [2]): stimulated movement, but only at high concentrations in the hundreds of micromolar | agonist activity at Sm.5HTRL (in words) (Sm.5HTRL [1]): partial agonist activity

CCCN1CCc2cccc3c2[C@H]1Cc1ccc2c(c1-3)OCO2 [(-)-MDO-NPA hydrochloride]
Ki (Sm.5HTRL [4]; [11]): 100 nM

COc1cc2c(cc1O)C[C@H]1c3c(cc(O)c(OC)c3-2)CCN1C [Boldine]
antagonist activity at Sm.5HTRL (in words) (Sm.5HTRL [4]): potent antagonists | activity at Sm.5HTRL (in words) (Sm.5HTRL [5]; 2016a): Sm.5HTRL antagonists

CN(C)CCc1c[nH]c2ccc(O)cc12 [Bufotenine]
EC50 (Sm.5HTRL [1]): 2400 ± 200 nM | Emax (Sm.5HTRL [1]): 99 ± 34%

COc1ccc2c(c1OC)CN1CCc3cc4c(cc3[C@@H]1C2)OCO4 [Canadine]
antagonist activity at Sm.5HTRL (in words) (Sm.5HTRL [4]): loss of activity; also recorded: inactive

COc1cc2c(cc1OC)C1Cc3ccc(OC)c(OC)c3CN1CC2 (centres unmarked) [D,L Rotundine]
Ki (Sm.5HTRL [4]): 63.1 nM | activity at Sm.5HTRL (in words) (Sm.5HTRL [5]; 2016c, listed as D/L-rotundine): antagonist | activity at Sm.5HTRL (in words) (Sm.5HTRL [5]; 2016c, listed as rotundine): potent antagonists | effect on movement of adult worms (in words) (adult S. mansoni [6]): inhibited movement of adult worms

COc1cc2c(cc1OC)[C@H]1Cc3ccc(OC)c(OC)c3CN1CC2 [D-Rotundine]
antagonist activity at Sm.5HTRL (in words) (Sm.5HTRL [4]): inactive | inhibition of 5-HT evoked movement (in words) (adult S. mansoni [7]): no inhibition

COc1cc2c(cc1OC)-c1c(OC)c(OC)cc3c1[C@H](C2)N(C)CC3 [D-glaucine]
antagonist activity at Sm.5HTRL (in words) (Sm.5HTRL [4]): potent antagonists | Ki (Sm.5HTRL [4]; [11]): 158 nM | activity at Sm.5HTRL (in words) (Sm.5HTRL [5]; 2016a): Sm.5HTRL antagonists

CN(C)CCc1c[nH]c2ccccc12 [DMT, N,N-Dimethyltryptamine]
effect on worm movement (in words) (adult S. mansoni [2]): no effect on worm movement | agonist activity at Sm.5HTRL (in words) (Sm.5HTRL [1]): inactive

COc1cc2cc3c4c(cc(OC)c(OC)c4c2cc1OC)CCN3C [Dehydroglaucine]
antagonist activity at Sm.5HTRL (in words) (Sm.5HTRL [4]): inactive

COc1cc2c3c(c1OC)-c1ccccc1C[C@H]3N(C)CC2 [L-Nuciferine]
antagonist activity at Sm.5HTRL (in words) (Sm.5HTRL [4]): potent antagonists | Ki (Sm.5HTRL [4]; [11]): 79.4 nM | activity at Sm.5HTRL (in words) (Sm.5HTRL [5]; 2016a): potent antagonists; also recorded: Sm.5HTRL antagonists

COc1cc2c(cc1OC)[C@@H]1Cc3ccc(OC)c(OC)c3CN1CC2 [L-Rotundine]
antagonist activity at Sm.5HTRL (in words) (Sm.5HTRL [4]): active | concentration inhibiting 5-HT evoked movement (adult S. mansoni [7]): ≥ 1 µM

COc1ccc(CC2c3cc(OC)c(OC)cc3CCN2C)cc1OC (centres unmarked) [Laudanosine]
antagonist activity at Sm.5HTRL (in words) (Sm.5HTRL [4]): None of these showed any inhibition

CNCCc1c[nH]c2ccccc12 [N-Methyltryptamine]
agonist activity at Sm.5HTRL (in words) (Sm.5HTRL [1]): inactive

CNCCc1c[nH]c2ccc(O)cc12 [N-methylserotonin]
effect on worm movement (in words) (adult S. mansoni [2]): full agonist | increase in worm movement (adult S. mansoni [2]): 252 ± 9% | EC50 (Sm.5HTRL [1]): 154 ± 11 nM | Emax (Sm.5HTRL [1]): 113 ± 28% | activity at mammalian 5-HT7 receptors (in words) ([3]; ref Powell et al., 2008): full agonist

COc1cc2c(cc1OC)-c1cc3ccc(OC)c(OC)c3c[n+]1CC2 [Palmatine]
antagonist activity at Sm.5HTRL (in words) (Sm.5HTRL [4]): inactive | inhibition of 5-HT evoked movement (in words) (adult S. mansoni [7]): no inhibition

COc1ccc(C(=O)c2nccc3cc(OC)c(OC)cc23)cc1OC [Papaveraldine]
antagonist activity at Sm.5HTRL (in words) (Sm.5HTRL [4]): None of these showed any inhibition

COc1ccc(Cc2nccc3cc(OC)c(OC)cc23)cc1OC [Papaverine]
antagonist activity at Sm.5HTRL (in words) (Sm.5HTRL [4]): None of these showed any inhibition

CC1CCN(CC[C@H]2CCCN2S(=O)(=O)c2cccc(O)c2)CC1 [SB-269970]
activity at Sm.5HTRL (in words) (Sm.5HTRL [5]; 2016c): inactive

NCCc1c[nH]c2ccc(O)cc12 [Serotonin]
increase in worm movement (adult S. mansoni [2]): 224 ± 17% | activity in cells expressing the GloSensor-22F reporter alone (in words) [8]: not observed | EC50 (Sm.5HTRL [1]): 94 ± 18 nM

c1cc2c(c3c1CC1c4cc5c(cc4CCN1C3)OCO5)OCO2 (centres unmarked) [Tetrahydrocoptisine]
antagonist activity at Sm.5HTRL (in words) (Sm.5HTRL [4]): loss of activity | antagonist activity at Sm.5HTRL (in words) (Sm.5HTRL [4]; listed as tetrahydrocopsitine): inactive

NCCc1c[nH]c2ccccc12 [Tryptamine]
agonist activity at Sm.5HTRL (in words) (Sm.5HTRL [1]): negligible activity

COc1cc2c3c(c1O)-c1ccccc1CC3N(C)CC2 (centres unmarked) [compound 785177]
concentration inhibiting 5-HT evoked movement (adult S. mansoni [7]): 1 to 10 µM

COc1cc2c(cc1OC)CN1CCc3cc(OC)c(OC)cc3[C@@H]1C2 [d-Xylopinine]
antagonist activity at Sm.5HTRL (in words) (Sm.5HTRL [4]): decreased potency | times less potent than rotundine at Sm.5HTRL (Sm.5HTRL [4]; relative to rotundine): ~10

COc1cc2c3c(cc4ccccc4c3c1OC)N(C)CC2 [dehydronuciferine]
antagonist activity at Sm.5HTRL (in words) (Sm.5HTRL [4]): inactive

CN1C[C@H](C(=O)N[C@]2(C)O[C@@]3(O)[C@@H]4CCCN4C(=O)[C@H](Cc4ccccc4)N3C2=O)C=C2c3cccc4[nH]cc(c34)C[C@H]21 [ergotamine]
activity at Sm.5HTRL (in words) (Sm.5HTRL [9]): full agonist | activity at human 5-HT7 receptor (in words) (human 5-HT7 receptor; ref Wacker et al., 2013): potent antagonist

COc1cc2c3c(c1OC)-c1cc4c(cc1CC3N(C)CC2)OCO4 (centres unmarked) [nantenine]
antagonist activity at Sm.5HTRL (in words) (Sm.5HTRL [4]): potent antagonists

Reference: article PMC6287472 (International Journal for Parasitology: Drugs and Drug …, 2018)
